Experimental findings from ChEMBL document CHEMBL1125629, “Beta-substituted beta-phenylpropionyl chymotrypsins. Structural and stereochemical features in stable acyl enzymes” (J Med Chem, 1991) are described below.

Series [1] is described as follows: Deacylation rate constant(Kd slow) was determined by proflavin displacement assay. In outline:
(§1)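 Proflavin displacement: ester 90 μM (from DMSO) added to α-chymotrypsin 90 μM and proflavin 9 μM (final) in 0.1 M phosphate pH 7.2 at 25 °C. Return of A466 was followed, and the slope of semilog absorbance versus time gave kd. Racemic esters gave biphasic curves yielding kd(fast) and kd(slow), and their ratio approximates deacylation enantioselectivity.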

A short description of series [2]: Deacylation rate constant(Kd fast) was determined by proflavin displacement assay. In short, it runs like this: as §1
Series [3] in a line: kd ratio measured as the kd(fast)/kd(slow) values. It counts as ADME. In outline:
as §1

Series [4] can be described thus: Binding constant of the compound.
The nature of series [5]: Acylation rate constant was determined.
A short description of series [6]: Second order rate constant for acylation( ka/Ks). It counts as ADME. In outline:
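Competitive substrate assay with α-chymotrypsin (25 nM, active-site titrated) in 0.1 M phosphate buffer pH 7.2, 25 °C. MeO-Suc-Ala-Ala-Pro-Phe pNA was at 128 μM with ester at 10–350 μM, DMSO present. A410 followed for up to 300 s, and k_obs came from semilog plots in triplicate. ka and KS were obtained from I0/k_obs versus I0 by Main's equation (KM 50 μM).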

SMILES strings stand for the structures.

`N#CCC(CC(=O)Oc1ccc([N+](=O)[O-])cc1)c1ccccc1` (stereo not given): the figures for the Kd in series [1] and in series [2] were 0.000583 s⁻¹ and 0.15 s⁻¹, respectively. Also, in series [3], the Ratio is given as 257.

`C=C(C)C[C@H](CC(=O)O)c1ccccc1` gave a Kd in series [1] of 3.83e-05 s⁻¹.

The compound `CC(=O)C[C@@H](CC(=O)Oc1ccc(C#N)cc1)c1ccccc1` registered a Ks in series [4] of 91 µM. This compound also gave a Ka in series [5] of 58 min⁻¹. Besides, in series [6], the Ratio came out at 11000 M⁻¹ s⁻¹.

Compound `CC(=O)C[C@H](CC(=O)Oc1ccc(C#N)cc1)c1ccccc1` yielded a Ks in series [4] of 630 µM. The Ka in series [5] turned out to be 73 min⁻¹. The Ratio in series [6] is 2000 M⁻¹ s⁻¹.

`CC(=O)CC(CC(=O)Oc1ccc([N+](=O)[O-])cc1)c1ccccc1` (stereo not given): the Kd in series [1] turned out to be 6e-05 s⁻¹; in series [2], 0.0025 s⁻¹. In series [3], the Ratio came out at 42.

Turning to `O=CCC(CC(=O)Oc1ccc([N+](=O)[O-])cc1)c1ccccc1` (stereo not given), the Kd stood at 8.3e-05 s⁻¹ in series [1] and 0.015 s⁻¹ in series [2]. Also, in series [3], the Ratio was 180.

For `CC(C)CC(CC(=O)Oc1ccc([N+](=O)[O-])cc1)c1ccccc1` (stereo not given), the Kd in series [1] and in series [2] was 0.0016 s⁻¹ throughout.

For `CC(=O)OC(CC(=O)Oc1ccc([N+](=O)[O-])cc1)c1ccccc1` (stereo not given), the Kd in series [1] stood at 0.00017 s⁻¹; in series [2] it was 0.00112 s⁻¹. In addition, the Ratio in series [3] is 7.

For the compound `CC(=O)N[C@@H](CC(=O)Oc1ccc([N+](=O)[O-])cc1)c1ccccc1`, the values for the Kd in series [1] and in series [2] were 0.00033 s⁻¹ and 0.0262 s⁻¹, respectively. Also, the Ratio in series [3] is 785.

Turning to `O=C1CC(c2ccccc2)CC(=O)O1`, the Kd in series [1] and in series [2] was 0.0034 s⁻¹ each time.

Take `O=C(CCc1ccccc1)Oc1ccc([N+](=O)[O-])cc1`: the Kd in series [1] and in series [2] was 0.25 s⁻¹ throughout.

As to `COC(=O)CC(CC(=O)Oc1ccc([N+](=O)[O-])cc1)c1ccccc1` (stereo not given), the Kd in series [1] was 0.0008 s⁻¹; in series [2], 0.039 s⁻¹. Moreover, in series [3], the Ratio came to 49.

As to `O=C(CC(NC(=O)c1ccccc1)c1ccccc1)Oc1ccc([N+](=O)[O-])cc1` (stereo not given), the Kd in series [1] was 0.000417 s⁻¹; in series [2] it was 0.5 s⁻¹. In addition, the Ratio in series [3] was found to be 1200.

With `CCC(=O)NC(CC(=O)Oc1ccc([N+](=O)[O-])cc1)c1ccccc1` (stereo not given), the Kd in series [1] stood at 4.83e-05 s⁻¹; in series [2], 0.0725 s⁻¹. Also, the Ratio in series [3] is 1500.

`C=C(C)C[C@@H](CC(=O)Oc1ccc([N+](=O)[O-])cc1)c1ccccc1` registered a Kd in series [2] of 0.00287 s⁻¹. The Ratio in series [3] turned out to be 3.

On to `O=CNC(CC(=O)Oc1ccc([N+](=O)[O-])cc1)c1ccccc1` (stereo not given), for which the Kd in series [1] came to 0.00065 s⁻¹; in series [2], 0.0597 s⁻¹. The Ratio in series [3] is on record as 92.

`C=C(C)C[C@H](CC(=O)Oc1ccc([N+](=O)[O-])cc1)c1ccccc1`: the Kd in series [1] came out at 0.00112 s⁻¹. In series [3], the Ratio is given as 3.

With `O=C(CC(NC(=O)C(F)(F)F)c1ccccc1)Oc1ccc([N+](=O)[O-])cc1` (stereo not given), the Kd in series [1] and in series [2] was 0.000105 s⁻¹ throughout.

Regarding `NC(=O)CC(CC(=O)Oc1ccc([N+](=O)[O-])cc1)c1ccccc1` (stereo not given), the Kd was determined as 8.3e-05 s⁻¹ in series [1] and 0.00257 s⁻¹ in series [2]. Also, in series [3], the Ratio stood at 31.

Regarding `C=C(C)CC(CC(=O)Oc1ccc([N+](=O)[O-])cc1)c1ccccc1` (stereo not given), the Kd in series [1] and in series [2] was 0.0027 s⁻¹ throughout.

As to `C=C1C[C@H](c2ccccc2)CC(=O)O1` (stereo in doubt; 1 (R)), the Ks in series [4] came to 51 µM. In addition, the Ka in series [5] was found to be 35 min⁻¹. The Ratio in series [6] turned out to be 12000 M⁻¹ s⁻¹. Further, the Kd in series [1] was found to be 4.83e-05 s⁻¹.

`C=C1C[C@H](c2ccccc2)CC(=O)O1` (stereo in doubt; 1 (S)) displayed a Ks in series [4] of 8 µM. The Ka in series [5] came out at 17 min⁻¹. For the same compound, the values for the Ratio in series [6] and in series [3] were 38000 M⁻¹ s⁻¹ and 59, respectively. For the same compound, the Kd in series [2] came to 0.00283 s⁻¹.
